≈ marks a conversion by molar mass, not a printed value. Non-standard residues stand in square brackets, D forms with d. Residues, ends and D or L forms follow the SMILES beside them. ξ: configuration not given here. *: point of attachment. Cbz = O=C(OCc1ccccc1)*; ξNva = CCCC(N)C(=O)O
Key:
[1] = Tested for solubility of the compound; format: ADME; settings: read-out: S
Method in brief: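 The DMA stock was diluted in 0.9% saline to 3% DMA (inhibitor ≤0.9 mg/mL) and brought to pH 2.75 with 0.1 N HCl. It was sonicated 5 min, held 15 min at room temperature and centrifuged 5 min at 16500g. Supernatant concentration came from C4 reverse-phase HPLC (60 °C, 210 nm) peak area, calibrated against standards in acetonitrile.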

[2] = biological target: T1, Calpain-2 catalytic subunit (Bos taurus, UniProt Q27971); assay: Tested for inhibitory activity on bovine calpain 2 from heart
T1 sequence (Q27971 whole entry): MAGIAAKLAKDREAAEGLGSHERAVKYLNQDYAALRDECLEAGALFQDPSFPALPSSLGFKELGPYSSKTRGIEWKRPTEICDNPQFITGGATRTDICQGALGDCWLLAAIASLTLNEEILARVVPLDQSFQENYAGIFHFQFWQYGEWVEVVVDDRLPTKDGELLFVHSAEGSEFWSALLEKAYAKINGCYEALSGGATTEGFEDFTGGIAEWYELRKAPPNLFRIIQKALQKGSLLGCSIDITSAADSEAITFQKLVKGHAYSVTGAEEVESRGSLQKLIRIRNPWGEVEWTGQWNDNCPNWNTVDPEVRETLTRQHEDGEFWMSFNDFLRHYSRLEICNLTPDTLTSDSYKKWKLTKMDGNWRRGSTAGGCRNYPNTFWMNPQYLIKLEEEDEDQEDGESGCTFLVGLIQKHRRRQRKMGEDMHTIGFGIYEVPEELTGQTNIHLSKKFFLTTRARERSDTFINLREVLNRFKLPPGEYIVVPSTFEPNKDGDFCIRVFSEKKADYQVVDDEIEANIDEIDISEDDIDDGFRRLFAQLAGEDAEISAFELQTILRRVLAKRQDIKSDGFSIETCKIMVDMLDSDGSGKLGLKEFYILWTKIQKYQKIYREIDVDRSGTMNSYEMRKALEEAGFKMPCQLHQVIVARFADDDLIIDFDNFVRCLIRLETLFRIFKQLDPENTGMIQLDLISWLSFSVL

solubility [1]	Ki [2]	SMILES
730 µg/mL (≈ 1300 µM)	–	CCS(=O)(=O)CCNC(=O)C(=O)[C@@H](Cc1ccccc1)NC(=O)[C@H](CC(C)C)NC(=O)OCc1ccccc1
–	50 nM	CCCC(NC(=O)[C@H](CC(C)C)NC(=O)OCc1ccccc1)C(=O)NCC (stereo partly drawn) (Cbz-Leu-[ξNva]-NHEt)
